Results pooled from the literature.
Read-out: enzyme activity
Action: inhibitor
BRAF: Serine/threonine-protein kinase B-raf (BRAF, Homo sapiens, UniProt P15056)
BRAF V600E: Serine/threonine-protein kinase B-raf (BRAF, Homo sapiens, UniProt P15056, V600E)

Structure (SMILES)	target	assay	conditions	inhibition
O=C(CSc1nc2nccnc2c(=O)n1CCc1ccccc1)Nc1nccs1	BRAF		10 µM	9%
COc1cc(-c2cc(-c3ccc(N4CCNCC4)cc3)cnc2N)cc(OC)c1OC	BRAF V600E		1 µM	18%
Cc1ccc(N=Nc2sc(NN=C(CS(=O)(=O)c3ccccc3)c3ccc(C)cc3)nc2C)cc1	BRAF V600E	ATP luminescence	10 nM	29%
CN(C)C1CCN(CC#Cc2nn(C3CCCC3)c3nc(NCc4ccccc4)ncc23)C1 (stereo not drawn)	BRAF	FRET	1 µM	1%
CS(=O)(=O)Nc1cccc(-c2csc(NC(=O)CSc3nc4nccnc4c(=O)n3CCc3ccccc3)n2)c1	BRAF V600E		10 µM	2%
Cc1ccc(C(CS(=O)(=O)c2ccccc2)=NN=C2N=C(c3ccc(Br)cc3)CS2)cc1	BRAF V600E	ATP luminescence	1 µM	79%
COc1cc2ncnc(Nc3ccc(Oc4ccccc4)c(C)c3C)c2cc1OC	BRAF		1 µM	11%
COc1ccc(-c2csc(NN=C(CS(=O)(=O)c3ccccc3)c3ccc(F)cc3)n2)cc1	BRAF V600E	ATP luminescence	10 nM	25%
C=CC(=O)Nc1cc(Nc2nccc(Nc3cc(Cl)c(F)cc3C(C)(C)O)n2)c(OC)cc1N1CC[C@@H](N(C)C)C1	BRAF		1 µM	4%
Cc1ccc(C(CS(=O)(=O)c2ccccc2)=NNC2=NC(=O)C(=NNc3ccc(Cl)cc3)S2)cc1	BRAF V600E	ATP luminescence	10 µM	83%
CN1CC(Oc2cnc(C#N)cc2-c2ccn3nc(NC(=O)C4CC4)cc3c2)C1	BRAF		1 µM	2%
Cn1cncc1C1=CN(c2ncnc3[nH]cnc23)CCS1	BRAF	radiometric	50 nM	12.9%
